# Results as given in publication PMC12461553 (RSC Advances, 2025).
# Key:
# 4T1 cells [1] = test: Cell cycle analysis; assay type: cell-based, murine; conditions: 4T1, 6 μM
# How it was run: (§1)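 Cells were seeded at 1 × 10^5 per well and attached 24 h, then exposed to test compound for 24 h. Doxorubicin (0.5 μM) and untreated controls were run alongside. Cells were harvested, washed with PBS and stained with PI/RNase solution for DNA content. Flow cytometry gave G1, S and G2/M fractions from fluorescence intensity using predefined gates.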
# MCF-7 cells [2] = test: Annexin V-FITC/PI apoptosis assay, MCF-7; assay type: cell-based, human
# How it was run: (§2)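 Cells were seeded at 1 × 10^5 per well and allowed to adhere 24 h, then treated 24 h with test compound (2, 4, 6 μM) alongside untreated controls. They were harvested, washed in PBS and stained with annexin V-FITC plus PI in binding buffer, 20 min, dark, room temperature. Flow cytometry gave percentages of viable, early apoptotic, late apoptotic and necrotic cells.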
# MDA-MB-231 cells [3] = test: SRB cytotoxicity assay, MDA-MB-231; assay type: cell-based, human
# MCF-7 cells [4] = test: Cell cycle analysis; assay type: cell-based, human; conditions: MCF-7, 6 μM
# How it was run: as §1
# MDA-MB-231 cells [5] = test: Cell cycle analysis; assay type: cell-based, human; conditions: MDA-MB-231, 4 μM
# How it was run: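 Cells were treated with test compound at 0.5, 1, 2 and 4 μM beside untreated controls. They were stained with propidium iodide and analysed by flow cytometry to give the percentages of cells in G1, S and G2/M phases.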
# HEK-293 kidney cells = test: SRB cytotoxicity assay, HEK-293 normal cells; assay type: cell-based; conditions: Homo sapiens, HEK293, read-out: IC50 value, HEK-293 kidney cells
# How it was run: (§3)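 Dose–response SRB assay: cells at 3000 per well were attached 24 h, then treated 48 h with test compound at 0.39–25 μM. They were TCA-fixed and stained with 0.057% SRB. Bound dye was dissolved in Tris base pH 10.5 and read at 510 nm. IC50 was fitted by non-linear regression.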
# 4T1 cells [6] = test: SRB cytotoxicity assay, 4T1; assay type: cell-based, murine
# How it was run: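 Single-dose screen: cells in DMEM/10% FBS at 37 °C, 5% CO2, seeded at 3000 per well, attached 24 h, then exposed to test compound at 25 μM final for 48 h. Fixed in cold 10% TCA, 1 h, 4 °C; stained 0.057% SRB, 30 min, dark, room temperature; rinsed with 1% acetic acid; dye solubilised in Tris base pH 10.5; absorbance 510 nm; percent cell death.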
# BEAS-2B lung cells = test: SRB cytotoxicity assay, BEAS-2B normal cells; assay type: cell-based; conditions: Homo sapiens, read-out: IC50 value, BEAS-2B lung cells
# How it was run: as §3
# 4T1 cells [7] = test: Annexin V-FITC/PI apoptosis assay, 4T1; assay type: cell-based, murine
# How it was run: as §2
# MCF-7 cells [8] = test: SRB cytotoxicity assay, MCF-7; assay type: cell-based, human
# MDA-MB-231 cells [9] = test: 3D spheroid; assay type: cell-based, human; conditions: 8 days
# How it was run: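 Single-cell suspensions in 1.5% methylcellulose/DMEM with 20% FBS were seeded at 1 × 10^5 cells per well over a 1% agarose–DMEM base for non-adherent growth. Cells were treated with test compound (0.5, 1, 2 μM) or doxorubicin and incubated 8 days. Spheres (≥20 cells) were imaged by fluorescence microscopy and counted per microscopic field.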
# [10] = test system: BCL-2 and Survivin expression in MDA-MB-231 cells; test: Gene expression analysis by RT-qPCR; assay type: cell-based, human
# How it was run: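 Cells were treated 48 h with varying test compound concentrations, then total RNA was extracted and checked spectrophotometrically. 2 μg RNA was reverse-transcribed to cDNA. BCL2 and Survivin transcripts were measured by RT-qPCR and quantified by the 2−ΔΔCt method against β2-microglobulin as reference gene.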
structure (smiles),measurement,setting,value
"Cc1ccc(C(=O)c2c(-c3ccccc3)n(Cc3ccccc3)c(=O)c3c2c2ccccc2n3C)cc1 [9c, 2-Benzyl-9-methyl-4-(4-methylbenzoyl)-3-phenyl-2,9-dihydro-1H-pyrido[3,4-b]indol-1-one]",G1 phase population,4T1 cells [1],50.1%
same,G2/M population,4T1 cells [1],41.1%
same,Early apoptosis,"MCF-7 cells [2]; MCF-7, 2 μM",7.2%
same,Total apoptotic population (early + late),"MCF-7 cells [2]; MCF-7, 2 μM",11.3%
same,Early apoptosis,"MCF-7 cells [2]; MCF-7, 4 μM",8.05%
same,Total apoptotic population (early + late),"MCF-7 cells [2]; MCF-7, 4 μM",14.1%
same,Early apoptosis,"MCF-7 cells [2]; MCF-7, 6 μM",9.9%
same,Total apoptotic population (early + late),"MCF-7 cells [2]; MCF-7, 6 μM",16.5%
same,cytotoxicity at 25 µM,"MDA-MB-231 cells [3]; Homo sapiens, MDA-MB-231, 48 h, read-out: Average cell death (%) MDA-MB-231",94.7 ± 1.1%
same,IC50,"MDA-MB-231 cells [3]; Homo sapiens, MDA-MB-231, 48 h, read-out: IC50 value, MDA-MB-231",0.77 ± 0.03 µM
same,Selectivity for MDA-MB-231 breast cancer cells,MDA-MB-231 cells [3]; MDA-MB-231 over normal HEK-293 kidney and BEAS-2B lung cells,~10 fold
same,G1 phase population,MCF-7 cells [4],85.6%
same,G1 phase population,MDA-MB-231 cells [5],46.9%
same,G2/M population,MDA-MB-231 cells [5],41.9%
same,IC50,HEK-293 kidney cells,7.96 ± 0.04 µM
same,cytotoxicity at 25 µM,"4T1 cells [6]; Mus musculus, 4T1, 48 h, read-out: Average cell death (%) 4T1",72.34 ± 0.04%
same,IC50,"4T1 cells [6]; Mus musculus, 4T1, 48 h, read-out: IC50 value, 4T1",3.71 ± 0.39 µM
same,Average cell death (%) 4T1,"4T1 cells [6]; at 25 μM, 48 h, SRB assay",72.34 ±4.04%
same,IC50,BEAS-2B lung cells,7.18 ± 0.32 µM
same,Early apoptosis,"4T1 cells [7]; 4T1, 2 μM",13.5%
same,Total apoptosis,"4T1 cells [7]; 4T1, 2 μM",16.5%
same,Early apoptosis,"4T1 cells [7]; 4T1, 4 μM",19.2%
same,Total apoptosis,"4T1 cells [7]; 4T1, 4 μM",23.5%
same,Early apoptosis,"4T1 cells [7]; 4T1, 6 μM",22%
same,Total apoptosis,"4T1 cells [7]; 4T1, 6 μM",27.2%
same,cytotoxicity at 25 µM,"MCF-7 cells [8]; Homo sapiens, MCF7, 48 h, read-out: Average cell death (%) MCF-7",75.14 ± 0.02%
same,IC50,"MCF-7 cells [8]; Homo sapiens, MCF7, 48 h, read-out: IC50 value, MCF-7",4.34 ± 0.31 µM
same,Average cell death (%) MCF-7,"MCF-7 cells [8]; at 25 μM, 48 h, SRB assay",75.14 ±4.02%
same,Number of spheres,"MDA-MB-231 cells [9]; MDA-MB-231, 0.5, 1, and 2 μM",reduced the number of spheres in a dose-dependent manner
same,Sphere formation,"MDA-MB-231 cells [9]; MDA-MB-231, methylcellulose",completely abrogated sphere formation
same,Expression of BCL-2,[10],significantly downregulated
same,Expression of Survivin,[10],significantly downregulated
